According to ChEMBL document CHEMBL1641462, “Synthesis and in vivo evaluation of ¹⁸F-fluoroethyl GF120918 and XR9576 as positron emission tomography probes for assessing the function of drug efflux transporters” (Bioorg Med Chem, 2011):
Calls of active or inactive are those of the source.

Columns and labels:
Format in all cases: cell-based
Conditions in all cases: 7.4 M; tested as the 18F-labelled form
[1] = (§1) Increase of P-glycoprotein-mediated intracellular drug uptake expressed in human MES-SA/Dx5 cells at 7.4 MBq/ml after 120 mins by gamma counting in presence of 10 uM of GF120918
How it was run: (§2)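 MES-SA/Dx5 doxorubicin-resistant human uterine sarcoma cells grown in McCoy's 5A + 10% FCS at 37 °C, 5% CO2; monolayers (10^5 cells/well) incubated 120 min with 7.4 MBq/ml [18F]-tracer ± 10 µM inhibitor. Washed five times in cold PBS, lysed in 0.2 M NaOH, gamma counted, normalized to protein (%ICD/mg). Percent increase vs untreated cells; triplicate.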

[2] = Increase of P-glycoprotein-mediated intracellular drug uptake expressed in human MES-SA/Dx5 cells at 7.4 MBq/ml after 120 mins by gamma counting in presence of 10 uM of XR9576; how it was run: as §2
[3] = Increase of P-glycoprotein-mediated intracellular drug uptake expressed in human MES-SA/Dx5 cells at 7.4 MBq/ml after 120 mins by gamma counting in presence of 10 uM of N-(4-(2-(1,2,3,4-tetrahydro-6,7-dimethoxy-2- isoquinolinyl)ethyl)phenyl)-9,10-dihydro-5-fluoroethoxy-9- oxo-4-acridine carboxamide; how it was run: as §2
[4] = as §1, with “quinoline-3-carboxylic acid [2-(4-{2-[7-(2-fluoroethoxy)- 6-methoxy-3,4-dihydro-1H-isoquinolin-2-yl]ethyl}phenylc arbamoyl)-4,5-dimethoxyphenyl]amide” for “GF120918”; how it was run: as §2

Measured: Drug uptake

COc1cc2c(cc1OC)CN(CCc1ccc(NC(=O)c3cccc4c(=O)c5cccc(OCCF)c5[nH]c34)cc1)CC2
active: all assays above

COc1cc(NC(=O)c2cnc3ccccc3c2)c(C(=O)Nc2ccc(CCN3CCc4cc(OC)c(OCCF)cc4C3)cc2)cc1OC
active: all assays above
